Test results: ChEMBL document CHEMBL4428067, “Drug Discovery against Psoriasis: Identification of a New Potent FMS-like Tyrosine Kinase 3 (FLT3) Inhibitor, 1-(4-((1H-Pyrazolo[3,4-d]pyrimidin-4-yl)oxy)-3-fluorophenyl)-3-(5-(tert-butyl)isoxazol-3-yl)urea, That Showed Potent Activity in a Psoriatic Animal Model” (J Med Chem, 2016)

Legend:
[1] = biological target: T1, Receptor-type tyrosine-protein kinase FLT3 (Mus musculus) (UniProt Q00342); test: Inhibition of FLT3 in Balb/c mouse BMDCs assessed as suppression of FLT3L-induced mDC formation measured as upper right quadrant cells level treated on day 9 post 9 days of FLT3L-stimulation measured after 24 hrs by CD11c PerCP and I-A/I-E (MHC class II) FITC staining based flow cytometric analysis (reference value: 21%); set-up: scale not given: the % may be the effect or the level left
T1 sequence (whole entry): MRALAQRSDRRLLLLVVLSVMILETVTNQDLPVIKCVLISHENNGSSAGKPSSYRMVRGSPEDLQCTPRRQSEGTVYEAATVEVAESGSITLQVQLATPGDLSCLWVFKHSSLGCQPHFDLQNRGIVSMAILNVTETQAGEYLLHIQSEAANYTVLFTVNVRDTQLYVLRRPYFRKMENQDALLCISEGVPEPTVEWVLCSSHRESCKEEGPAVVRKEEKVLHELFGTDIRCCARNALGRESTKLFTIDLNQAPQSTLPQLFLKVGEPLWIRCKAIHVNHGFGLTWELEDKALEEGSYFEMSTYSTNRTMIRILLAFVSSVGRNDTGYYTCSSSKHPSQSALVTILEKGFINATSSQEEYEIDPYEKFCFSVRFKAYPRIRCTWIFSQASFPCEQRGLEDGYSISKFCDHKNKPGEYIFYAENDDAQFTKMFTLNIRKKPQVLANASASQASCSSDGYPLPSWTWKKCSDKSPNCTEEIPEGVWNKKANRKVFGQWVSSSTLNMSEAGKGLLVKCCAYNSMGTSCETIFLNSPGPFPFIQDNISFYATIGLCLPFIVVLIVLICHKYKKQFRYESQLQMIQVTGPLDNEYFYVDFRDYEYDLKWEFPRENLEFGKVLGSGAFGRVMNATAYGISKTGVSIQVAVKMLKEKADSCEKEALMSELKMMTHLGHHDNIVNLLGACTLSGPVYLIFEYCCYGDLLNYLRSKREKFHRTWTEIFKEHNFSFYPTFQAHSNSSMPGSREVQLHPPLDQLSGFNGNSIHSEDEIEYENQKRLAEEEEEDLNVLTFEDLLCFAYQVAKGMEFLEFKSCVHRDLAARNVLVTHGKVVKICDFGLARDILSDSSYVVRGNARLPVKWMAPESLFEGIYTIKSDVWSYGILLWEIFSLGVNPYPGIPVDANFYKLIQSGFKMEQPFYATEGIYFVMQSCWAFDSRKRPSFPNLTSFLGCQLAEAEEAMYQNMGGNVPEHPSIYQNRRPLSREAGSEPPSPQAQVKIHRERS
How it was run: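 BALB/c bone marrow cells were cultured at 1×10^6/ml with FLT3L in supplemented RPMI-1640 for 9 days. Compound in DMSO or 0.1% DMSO was added on day 9 for 24 h. Cells were stained for 30 min with CD11c PerCP plus B220 FITC (pDC: CD11c+ B220+) or MHC II FITC (mDC: CD11c+ MHC II+), then analysed by flow cytometry. Three independent experiments.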

Mus musculus = species: Mus musculus; test: Antipsoriatic activity in K14-VEGF transgenic mouse model of psoriasis assessed as decrease in CD54 expression in psoriatic lesion at 0.05% applied tropically over lesion for continuous 29 days by immunohistochemical analysis relative to vehicle control; assay type: functional; set-up: scale not given: the % may be the effect or the level left
How it was run: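 K14-VEGF mice were treated topically with 0.05% cream or vehicle for 29 days, n=3 per group. Ear skin was paraffin-embedded, cut into 4-µm sections and immunostained. Staining was quantified in 5 random fields, reported as mean ± SD.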

Activity [1]: 16.7%
Structure (SMILES): CC(C)(C)c1cc(NC(=O)Nc2ccc(Oc3ncnc4[nH]ncc34)c(F)c2)no1
Activity (Mus musculus): 87%
